Results taken from ChEMBL document CHEMBL1131229, “Synthesis, rotamer orientation, and calcium channel modulation activities of alkyl and 2-phenethyl 1,4-dihydro-2,6-dimethyl-3-nitro-4-(3- or 6-substituted-2-pyridyl)-5-pyridinecarboxylates” (J Med Chem, 1998).

Assays:
Cavia porcellus [1] = species: Cavia porcellus; test: Percent decrease in tonic contractile response in guinea pig ileal longitudinal smooth muscle.; assay type: functional; conditions: Muscle tissue
Method in brief: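 Guinea pig ileum longitudinal smooth muscle, tonic (slow) contraction evoked by carbachol at 1.6 × 10^-7 M (muscarinic, Ca²⁺-dependent). Test compound applied over a dose range. Concentration giving 50% inhibition (IC50 ± SEM, n = 3-18) read graphically from the dose-response curve.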

Cavia porcellus [2] = species: Cavia porcellus; test: Calcium channel agonist activity as percent increase in tonic contractile response in guinea pig left atrium; assay type: functional; conditions: Cardiac atrium
Method in brief: (§1)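 Racemic test compounds on isolated guinea pig left atrium, scored as positive inotropic (contractile) response. Dose-response curves constructed. EC50 (± SEM) taken graphically as the molar concentration producing 50% of the maximum contractile increase; number of experiments reported.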

Cavia porcellus [3] = species: Cavia porcellus; test: Calcium channel agonist activity as percent increase in tonic contractile response in guinea pig left atrium, Weak agonist; assay type: functional, Cardiac atrium; method in brief: as §1
Cavia porcellus [4] = species: Cavia porcellus; test: Calcium channel agonist activity as percent increase in tonic contractile response in guinea pig left atrium, Weak antagonist; assay type: functional, Cardiac atrium

With `CC1=NC(C)=C([N+](=O)[O-])C(c2ncccc2-c2ccccc2)/C1=C(/O)OCCc1ccccc1` (centres undefined) the IC50 (Cavia porcellus [1]) was 3.35 µM.

Compound `CC1=NC(C)=C([N+](=O)[O-])C(c2cccc([N+](=O)[O-])n2)/C1=C(/O)OCCc1ccccc1` (centres undefined) has an IC50 (Cavia porcellus [1]) of 4.74 µM.

`CC1=NC(C)=C([N+](=O)[O-])C(c2ccccn2)/C1=C(/O)OCCc1ccccc1` (centres undefined) gave an IC50 (Cavia porcellus [1]) of 0.639 µM.

Compound `CC1=NC(C)=C([N+](=O)[O-])C(c2ncccc2C)/C1=C(/O)OC(C)C` (centres undefined) has an EC50 (Cavia porcellus [2]) of 9.97 µM and an IC50 (Cavia porcellus [1]) of 2.82 µM.

`CC1=NC(C)=C([N+](=O)[O-])C(c2ncccc2Cl)/C1=C(/O)OCCc1ccccc1` (centres undefined) was tested, and the IC50 (Cavia porcellus [1]) was 5.17 µM.

`CC1=NC(C)=C([N+](=O)[O-])C(c2cccc(C)n2)/C1=C(/O)OC(C)C` (centres undefined) gave an EC50 (Cavia porcellus [2]) of 1.81 µM and an IC50 (Cavia porcellus [1]) of 25.1 µM.

Compound `CC1=NC(C)=C([N+](=O)[O-])C(c2ncccc2C)/C1=C(/O)OCCc1ccccc1` (centres undefined) has an IC50 (Cavia porcellus [1]) of 5.43 µM.

In the case of `CO/C(O)=C1/C(C)=NC(C)=C([N+](=O)[O-])C1c1cccc(C)n1` (centres undefined), the EC50 (Cavia porcellus [3]) is reported as “Partial agonist” and the IC50 (Cavia porcellus [1]) is reported as 2.29 µM.

Work on `CC1=NC(C)=C([N+](=O)[O-])C(c2cccc(Cl)n2)/C1=C(/O)OC(C)C` (centres undefined) yielded an EC50 (Cavia porcellus [2]) of 5.96 µM and an IC50 (Cavia porcellus [1]) of 16.7 µM.

For `CC1=NC(C)=C([N+](=O)[O-])C(c2cccc(Cl)n2)/C1=C(/O)OCCc1ccccc1` (centres undefined), the IC50 (Cavia porcellus [1]) was 1.51 µM.

In the case of `CC1=NC(C)=C([N+](=O)[O-])C(c2ncccc2C(F)(F)F)/C1=C(/O)OCCc1ccccc1` (centres undefined), the IC50 (Cavia porcellus [1]) is reported as > 59.8 µM.

In the case of `CC1=NC(C)=C([N+](=O)[O-])C(c2ncccc2[N+](=O)[O-])/C1=C(/O)OCCc1ccccc1` (centres undefined), the IC50 (Cavia porcellus [1]) is reported as 77.7 µM.

`CC1=NC(C)=C([N+](=O)[O-])C(c2cccc(C(F)(F)F)n2)/C1=C(/O)OCCc1ccccc1` (centres undefined) gave an IC50 (Cavia porcellus [1]) of 1.41 µM.

In the case of `CC1=NC(C)=C([N+](=O)[O-])C(c2cccc(C)n2)/C1=C(/O)OCCc1ccccc1` (centres undefined), the IC50 (Cavia porcellus [1]) is reported as 9.98 µM.

For `CC1=NC(C)=C([N+](=O)[O-])C(c2cccc(-c3ccccc3)n2)/C1=C(/O)OCCc1ccccc1` (centres undefined), the IC50 (Cavia porcellus [1]) was 8.38 µM.

In the case of `CC1=NC(C)=C([N+](=O)[O-])C(c2ncccc2[N+](=O)[O-])/C1=C(/O)OC(C)C` (centres undefined), the IC50 (Cavia porcellus [1]) is reported as 3.77 µM and the EC50 (Cavia porcellus [4]) is reported as “Partial antagonist”.

In the case of `CCO/C(O)=C1/C(C)=NC(C)=C([N+](=O)[O-])C1c1cccc(C)n1` (centres undefined), the EC50 (Cavia porcellus [2]) is reported as 12.3 µM and the IC50 (Cavia porcellus [1]) is reported as 17.2 µM.

Work on `COC(=O)C1=C(C)NC(C)=C(C(=O)OC)C1c1ccccc1[N+](=O)[O-]` [NIFEDIPINE] yielded an IC50 (Cavia porcellus [1]) of 0.014 µM.
